What is called IC50 is the concentration needed to halve the response being measured. The CC50 is the concentration that lowers cell viability or growth by half. Lower therefore signals harm at low concentration.

The structures appear in SMILES notation.

This note sets out measurements from ChEMBL document CHEMBL3745647, “Design, synthesis and biological evaluation of pyrazolyl-nitroimidazole derivatives as potential EGFR/HER-2 kinase inhibitors” (Bioorg Med Chem Lett, 2016).

Data set [1] deals with HeLa. Nature of the data set: Antiproliferative activity against human HeLa cells after 12 hrs by MTT assay. It is filed as functional, cell-based. A general note: Tetrazolium assays rely on reduction of a dye to a coloured formazan, in cell work by metabolically active cells.
Data set [2] is described as follows: Cytotoxicity against human HEK293T cells for 24 hrs by MTT assay. It is filed as cell-based, HEK-293T. In outline: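 293T human kidney epithelial cells exposed to multiple concentrations and viability read by MTT.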
Data set [3] addresses Receptor tyrosine-protein kinase erbB-2 (Homo sapiens, UniProt P04626). In words: Inhibition of His-tagged human HER-2 cytoplasmic domain (676-1245 aa) (unknown origin) assessed as inhibition of autophosphorylation by TR-fluorometry.
Data set [4] concerns the target Epidermal growth factor receptor (Homo sapiens, UniProt P00533). In words: Inhibition of His-tagged EGFR cytoplasmic domain (645-1186 aa) (unknown origin) assessed as inhibition of autophosphorylation by TR-fluorometry. To be noted: read-out: IC50.
Data set [5] has as its system HeLa. Nature of the data set: Induction of apoptosis in human HeLa cells assessed as necrotic cells at 1.04 uM after 48 hrs by annexin-V-FITC/PI staining based flow cytometry (reference value: 3.82%). It is filed as functional. In outline: (§1)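 HeLa cells treated at 0.13, 0.26, 0.52 or 1.04 µM for 48 h, then collected and stained with annexin V-FITC/PI for flow cytometry. Early apoptotic cells are annexin V+/PI− (lower right quadrant) and late apoptotic cells are annexin V+/PI+ (upper right quadrant). Data are mean ± S.E.M. of three independent experiments.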
A general note: A flow cytometer gives signals particle by particle.

The test system of data set [6] is HeLa. In words: Induction of apoptosis in human HeLa cells assessed as necrotic cells at 0.52 uM after 48 hrs by annexin-V-FITC/PI staining based flow cytometry (reference value: 3.82%). In kind it is functional. In outline:
as §1

For data set [7], the system named is HeLa. In words: Induction of apoptosis in human HeLa cells assessed as necrotic cells at 0.26 uM after 48 hrs by annexin-V-FITC/PI staining based flow cytometry (reference value: 3.82%). It is filed as functional. A digest of the protocol:
as §1

Data set [8] relates to HeLa. In words: Induction of apoptosis in human HeLa cells assessed as necrotic cells at 0.13 uM after 48 hrs by annexin-V-FITC/PI staining based flow cytometry (reference value: 3.82%). It is filed as functional. A digest of the protocol:
as §1

Data set [9] concerns HeLa. In words: Induction of apoptosis in human HeLa cells assessed as late apoptotic cells at 1.04 uM after 48 hrs by annexin-V-FITC/PI staining based flow cytometry (reference value: 8.52%). It is filed as functional. In outline: as §1
Data set [10] has as its system HeLa. Nature of the data set: Induction of apoptosis in human HeLa cells assessed as late apoptotic cells at 0.52 uM after 48 hrs by annexin-V-FITC/PI staining based flow cytometry (reference value: 8.52%). It is filed as functional. A digest of the protocol:
as §1

Data set [11] relates to HeLa. Nature of the data set: Induction of apoptosis in human HeLa cells assessed as late apoptotic cells at 0.26 uM after 48 hrs by annexin-V-FITC/PI staining based flow cytometry (reference value: 8.52%). In kind it is functional. In outline: as §1
Data set [12] concerns HeLa. Nature of the data set: Induction of apoptosis in human HeLa cells assessed as late apoptotic cells at 0.13 uM after 48 hrs by annexin-V-FITC/PI staining based flow cytometry (reference value: 8.52%). It is filed as functional. A digest of the protocol: as §1
In data set [13] the test system is HeLa. Nature of the data set: Induction of apoptosis in human HeLa cells assessed as early apoptotic cells at 1.04 uM after 48 hrs by annexin-V-FITC/PI staining based flow cytometry (reference value: 0.889%). In kind it is functional. In outline: as §1
Data set [14] deals with HeLa. In words: Induction of apoptosis in human HeLa cells assessed as early apoptotic cells at 0.52 uM after 48 hrs by annexin-V-FITC/PI staining based flow cytometry (reference value: 0.889%). It is filed as functional. In outline: as §1
Data set [15] relates to HeLa. In words: Induction of apoptosis in human HeLa cells assessed as early apoptotic cells at 0.26 uM after 48 hrs by annexin-V-FITC/PI staining based flow cytometry (reference value: 0.889%). In kind it is functional. In outline: as §1
Data set [16] deals with HeLa. In words: Induction of apoptosis in human HeLa cells assessed as early apoptotic cells at 0.13 uM after 48 hrs by annexin-V-FITC/PI staining based flow cytometry (reference value: 0.889%). It is filed as functional. In outline:
as §1

Data set [17] has as its system HeLa. Nature of the data set: Induction of apoptosis in human HeLa cells assessed as viable cells at 1.04 uM after 48 hrs by annexin-V-FITC/PI staining based flow cytometry (reference value: 86.8%). It is filed as functional. To be noted: read-out: Activity. A digest of the protocol:
as §1

For data set [18], the system named is HeLa. Nature of the data set: Induction of apoptosis in human HeLa cells assessed as viable cells at 0.52 uM after 48 hrs by annexin-V-FITC/PI staining based flow cytometry (reference value: 86.8%). In kind it is functional. To be noted: read-out: Activity. In outline: as §1
The subject of data set [19] is HeLa. Nature of the data set: Induction of apoptosis in human HeLa cells assessed as viable cells at 0.26 uM after 48 hrs by annexin-V-FITC/PI staining based flow cytometry (reference value: 86.8%). The following applies: read-out: Activity. In kind it is functional. In outline: as §1
The subject of data set [20] is HeLa. In words: Induction of apoptosis in human HeLa cells assessed as viable cells at 0.13 uM after 48 hrs by annexin-V-FITC/PI staining based flow cytometry (reference value: 86.8%). In kind it is functional. To be noted: read-out: Activity. In outline:
as §1

Data set [21] has as its system HeLa. In words: Induction of apoptosis in human HeLa cells after 48 hrs by annexin-V-FITC/PI staining based flow cytometry. In kind it is functional, cell-based. In outline: as §1
The nature of data set [22]: Antiproliferative activity against mouse B16F10 cells after 12 hrs by MTT assay. The following applies: B16-F10, 12 h. In kind it is functional, cell-based.
For data set [23], the system named is MCF7. In words: Antiproliferative activity against human MCF7 cells after 12 hrs by MTT assay. It is filed as functional, cell-based. To be noted: MCF7, 12 h.
Data set [24] has as its system HepG2. Nature of the data set: Antiproliferative activity against human HepG2 cells after 12 hrs by MTT assay. It is filed as functional, cell-based. The following applies: HepG2, 12 h.

Sequence of Epidermal growth factor receptor (P00533 whole entry, the tested form may be a part): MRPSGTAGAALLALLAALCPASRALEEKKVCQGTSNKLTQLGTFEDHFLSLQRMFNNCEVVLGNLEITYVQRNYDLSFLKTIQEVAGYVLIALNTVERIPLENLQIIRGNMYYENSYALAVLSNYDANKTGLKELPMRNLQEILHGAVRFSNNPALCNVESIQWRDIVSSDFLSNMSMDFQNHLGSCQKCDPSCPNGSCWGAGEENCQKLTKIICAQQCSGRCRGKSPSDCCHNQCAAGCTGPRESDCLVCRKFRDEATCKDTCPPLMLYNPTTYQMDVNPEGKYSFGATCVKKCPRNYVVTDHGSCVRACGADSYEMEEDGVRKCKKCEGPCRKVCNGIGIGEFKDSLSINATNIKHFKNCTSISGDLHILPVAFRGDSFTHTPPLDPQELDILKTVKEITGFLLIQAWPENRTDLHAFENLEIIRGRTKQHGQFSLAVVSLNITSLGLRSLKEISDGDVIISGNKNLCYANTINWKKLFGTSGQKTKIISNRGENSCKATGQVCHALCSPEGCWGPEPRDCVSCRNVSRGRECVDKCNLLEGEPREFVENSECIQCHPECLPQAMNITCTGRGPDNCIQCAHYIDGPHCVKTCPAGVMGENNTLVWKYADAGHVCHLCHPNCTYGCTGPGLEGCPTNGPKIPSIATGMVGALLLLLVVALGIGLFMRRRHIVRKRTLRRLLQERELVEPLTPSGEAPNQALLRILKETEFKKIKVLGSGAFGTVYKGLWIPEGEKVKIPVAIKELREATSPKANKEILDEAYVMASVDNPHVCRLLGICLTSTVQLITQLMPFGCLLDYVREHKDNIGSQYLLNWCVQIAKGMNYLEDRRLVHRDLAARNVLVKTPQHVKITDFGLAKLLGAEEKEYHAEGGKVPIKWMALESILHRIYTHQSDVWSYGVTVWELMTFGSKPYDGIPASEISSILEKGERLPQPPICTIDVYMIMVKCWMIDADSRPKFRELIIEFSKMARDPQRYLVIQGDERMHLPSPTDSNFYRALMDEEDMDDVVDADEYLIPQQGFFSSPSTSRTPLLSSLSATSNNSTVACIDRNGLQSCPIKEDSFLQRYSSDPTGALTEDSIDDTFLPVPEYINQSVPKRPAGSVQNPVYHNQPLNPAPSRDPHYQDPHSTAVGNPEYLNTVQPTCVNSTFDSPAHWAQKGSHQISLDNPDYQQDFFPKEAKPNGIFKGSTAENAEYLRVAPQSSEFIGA
Sequence of Receptor tyrosine-protein kinase erbB-2 (P04626 whole entry, the tested form may be a part): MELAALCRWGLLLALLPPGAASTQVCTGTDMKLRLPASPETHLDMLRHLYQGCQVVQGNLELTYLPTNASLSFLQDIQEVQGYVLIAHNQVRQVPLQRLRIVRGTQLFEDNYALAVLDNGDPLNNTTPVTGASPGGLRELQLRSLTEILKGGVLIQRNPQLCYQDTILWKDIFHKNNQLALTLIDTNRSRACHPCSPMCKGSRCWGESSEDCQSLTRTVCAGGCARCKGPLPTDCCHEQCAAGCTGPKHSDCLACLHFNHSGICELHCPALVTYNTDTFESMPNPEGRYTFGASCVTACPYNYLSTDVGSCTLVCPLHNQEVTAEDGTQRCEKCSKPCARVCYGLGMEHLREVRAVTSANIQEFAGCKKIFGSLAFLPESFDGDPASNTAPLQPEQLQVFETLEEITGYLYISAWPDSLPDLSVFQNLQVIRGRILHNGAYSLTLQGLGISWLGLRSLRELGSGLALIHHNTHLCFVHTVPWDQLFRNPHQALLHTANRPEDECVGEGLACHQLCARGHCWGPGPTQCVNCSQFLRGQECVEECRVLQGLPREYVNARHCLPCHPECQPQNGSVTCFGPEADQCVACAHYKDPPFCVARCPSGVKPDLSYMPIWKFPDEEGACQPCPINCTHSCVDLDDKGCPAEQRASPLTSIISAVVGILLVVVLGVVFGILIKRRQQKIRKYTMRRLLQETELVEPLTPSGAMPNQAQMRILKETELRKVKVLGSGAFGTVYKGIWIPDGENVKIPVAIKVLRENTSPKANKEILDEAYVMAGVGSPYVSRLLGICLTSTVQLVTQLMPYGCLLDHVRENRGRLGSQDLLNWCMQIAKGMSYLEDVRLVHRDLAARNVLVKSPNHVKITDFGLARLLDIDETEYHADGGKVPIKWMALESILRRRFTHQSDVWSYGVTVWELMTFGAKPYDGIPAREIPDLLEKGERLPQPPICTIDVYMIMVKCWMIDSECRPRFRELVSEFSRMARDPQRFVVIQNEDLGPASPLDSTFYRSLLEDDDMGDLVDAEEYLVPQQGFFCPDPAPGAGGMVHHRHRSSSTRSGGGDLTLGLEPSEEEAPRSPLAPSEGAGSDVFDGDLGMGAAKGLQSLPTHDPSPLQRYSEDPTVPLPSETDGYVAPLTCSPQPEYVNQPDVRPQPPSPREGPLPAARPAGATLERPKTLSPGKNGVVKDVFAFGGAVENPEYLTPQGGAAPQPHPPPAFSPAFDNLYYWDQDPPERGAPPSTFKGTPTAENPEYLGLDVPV

Turning to `CC(=O)N1N=C(c2ccc(C(F)(F)F)cc2)CC1c1ccc(C(=O)OCCn2c([N+](=O)[O-])cnc2C)cc1` (centres undefined), the concentration for half-maximal inhibition (IC50) in data set [1] was determined as 130 nM; in data set [3] it was 510 nM; in data set [4], 260 nM; in [22], 190 nM; in [23], 960 nM; in [24], 330 nM. For the same molecule, it took 98900 nM to reach half-maximal cytotoxicity in [2] (CC50 at 24 h). Besides, the Activity in data set [5] amounted to 0.43%; in data set [6] it was 0.988%; in [7] it was 0.688%; in [8], 1.88%; in data set [9], 26.7%; in [10], 20.7%. Also, the Activity in data set [11] amounted to 21.9%; in data set [12], 20.5%; in [13], 54.2%; in data set [14] it was 36.2%; in data set [15], 26.7%; in data set [16] it was 3.72%. In addition, the Activity entry in [21] is “Dose-dependent effect”. For the same molecule, the viability at 1.04 µM in [17] was found to be 18.6%. Further, the viability at 0.52 µM in [18] is 42.1%. Moreover, the viability at 0.26 µM in data set [19] was determined as 50.7%. Besides, the viability at 0.13 µM in data set [20] worked out at 73.9%.
